Blank lines part the entries; values can stand above or below the molecule they belong to.
How the values were obtained:
[1] = test system: MCF10A cells stably expressing Halo-KRAS^G12V; experiment: Immunoblot analysis of cell signaling in KRAS^G12V-MCF10A cells; assay type: cell-based; settings: 1 hour treatment
[2] = test system: RAS-deficient MEFs reconstituted with KRAS^Q61R; experiment: Immunoblot/immunoprecipitation analysis of cell signaling in KRAS^Q61R MEFs; assay type: cell-based, mouse
Summary of the method: (§1)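 RAS-deficient MEFs reconstituted with KRAS^Q61R or BRAF^V600E were grown in DMEM with 10% FBS at 37°C, 5% CO₂. Cells were plated at about 70% confluency and treated 48 h later for 1 h. They were lysed in NP-40 buffer (pH 8.0) for 15 min at 4°C, equalised by Bradford, and immunoblotted for pERK and total ERK. Blots are representative of ≥2 independent experiments.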

[3] = test system: RAS-deficient MEFs reconstituted with BRAF^V600E; experiment: Immunoblot analysis of cell signaling in BRAF^V600E MEFs; assay type: cell-based, mouse; settings: 1 hour treatment
Summary of the method: as §1

[4] = biological target: KRAS^Q61R/CRAF^WT interaction (Homo sapiens, UniProt P01116+P04049, Q61R); experiment: NanoBRET assay of Halo-KRAS^Q61R/Nano-CRAF^WT binding in live 293FT cells; assay type: cell-based
[5] = biological target: KRAS^G12D (Homo sapiens, UniProt P01116, G12D); experiment: SPR binding to captured avi-KRAS^G12D-GppNHp; settings: GppNHp-loaded KRAS^G12D; 100–1.56 μmol/L
Summary of the method: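 Avi-KRAS^G12D (aa 2–188) loaded with GppNHp was captured on a Neutravidin-coupled CM5 chip in a Biacore S200. Compounds were injected as a 2-fold series from 100 to 1.56 µmol/L over 2,300 RU, or singly at 100 µmol/L over 3,800 RU. Buffer was HEPES pH 7.5 with NaCl, Tween 20, MgCl₂ and 2.5% DMSO. Reference-cell and buffer responses were subtracted, with DMSO-mismatch correction.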

[6] = biological target: CRAF-RBD (Homo sapiens, UniProt P04049); experiment: SPR binding to captured avi-CRAF-RBD; settings: 100–1.56 μmol/L
Summary of the method: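 Avi-tagged CRAF-RBD (aa 52–131) was captured on a Neutravidin-coupled CM5 chip in a Biacore S200. A 2-fold series from 100 to 1.56 µmol/L was injected over 1,785 RU, and single 100 µmol/L doses over 3,000 RU. Reference-cell and buffer responses were subtracted, and DMSO mismatches were corrected with a standard curve.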

[7] = test system: KRAS^G12V or CRAF-RBD; experiment: SPR analysis, result summarised over both targets; assay type: binding; settings: single dose 100 μmol/L or dose-response 100–1.56 μmol/L

Molecule: COc1cc(/C=C(\C#N)C(N)=O)cc(CSc2nc3ccccc3s2)c1O [AG825]
pERK levels (ERK activation) [1]: increased RAS-dependent ERK activation
BRAF/CRAF dimer formation (CRAF immunoprecipitation probed for BRAF) ([2]; 10 μmol/L for 1 hour): increase the detection of heterodimerized CRAF/BRAF complexes
pERK levels (ERK activation) ([2]; 1 hour treatment, immunoblot): increased RAS-dependent ERK activation
pERK levels (ERK activation) [3]: pERK levels were reduced

IC50 [4]: 5 µM
Molecule: C[C@@H]1O[C@@H](O[C@H]2[C@H](O[C@H]3CO[C@@H](O[C@H]4CC[C@]5(C)[C@H]6CC[C@]78OC[C@@]9(CC[C@](C)(C=O)C[C@H]97)[C@H](O)C[C@@]8(C)[C@]6(C)CC[C@H]5C4(C)C)[C@H](O[C@@H]4O[C@H](CO)[C@@H](O)[C@H](O)[C@H]4O)[C@H]3O)O[C@H](CO)[C@@H](O)[C@@H]2O)[C@H](O)[C@H](O)[C@H]1O [Ardisiacrispin B]

IC50 [4]: 3.6 µM
SPR binding to KRAS^G12D [5]: non-selective and non-saturable binding
SPR binding to CRAF-RBD [6]: non-selective and non-saturable binding
Molecule: Clc1ccc(C(c2ccc(Cl)cc2)n2cc[n+](CC(OCc3ccc(Cl)cc3Cl)c3ccc(Cl)cc3Cl)c2)cc1 (centres unmarked) [Calmidazolium chloride]

IC50 [4]: 5.4 µM
Molecule: CCOc1nc2cccc(C(=O)OC(C)OC(=O)OC3CCCCC3)c2n1Cc1ccc(-c2ccccc2-c2nnn[nH]2)cc1 (centres unmarked) [Candesartan cilexetil]

Molecule: CN1C(=O)[C@]2(Cc3cn([C@]45C[C@@]67SS[C@@](CO)(C(=O)N6[C@H]4Nc4ccccc45)N(C)C7=O)c4ccccc34)SS[C@@]1(CO)C(=O)N2C [Chetomin]
IC50 [4]: 2.9 µM

Molecule: CC(C)=CCC[C@]1(C)C=Cc2c(O)c3c(c(CC=C(C)C)c2O1)O[C@]12C(=C[C@@H]4C[C@H]1C(C)(C)O[C@@]2(C/C=C(/C)C(=O)O)C4=O)C3=O [Gambogic acid]
IC50 [4]: 1.7 µM

Molecule: CN1C(=O)[C@]23CC4=CC=C[C@H](O)[C@H]4N2C(=O)[C@@]1(CO)SS3 [Gliotoxin]
IC50 [4]: 2.8 µM
pERK levels (ERK activation) [1]: inhibit RAS-dependent ERK activation
pERK levels (ERK activation) ([2]; 1 hour treatment, immunoblot): inhibit RAS-dependent ERK activation

Molecule: Cc1cc2c(C(C)C)c(O)c(O)c(C=O)c2c(O)c1-c1c(C)cc2c(C(C)C)c(O)c(O)c(C=O)c2c1O [Gossypol]
IC50 [4]: 5.2 µM

Molecule: CC(C)(C)CC(C)(C)NCC(O)COc1ccc(C(C)(C)c2ccc(OCC(O)CNC(C)(C)CC(C)(C)C)cc2)cc1.Cl (centres unmarked) [NSC145366]
pERK levels (ERK activation) [1]: inhibited ERK activation
pERK levels (ERK activation) ([2]; 1 hour treatment, immunoblot): inhibited ERK activation
pERK levels (ERK activation) [3]: suppressed pERK levels

Molecule: CC(C)=C[C@H]1C[C@H](C)[C@]2(CC[C@]3(C)C[C@H]4[C@H](C(=O)C[C@@]4(C)O)/C(C=O)=C\C[C@H]32)O1 [Ophiobolin A]
IC50 [4]: 1.08 µM
SPR binding to KRAS or the CRAF-RBD [7]: inability to detect binding
pERK levels (ERK activation) [1]: dose-dependent decrease
pMEK levels (phosphorylation and activation of MEK) [1]: dose-dependent decrease
phosphorylation of endogenous CRAF on S338 (pS338-CRAF) [1]: reduced the phosphorylation of CRAF on S338
pERK levels (ERK activation) ([2]; 1 hour treatment, immunoblot): reduced pERK levels in a dose-dependent manner
phosphorylation of endogenous CRAF on S338 (pS338-CRAF) ([2]; 1 hour treatment, immunoblot): reduced the phosphorylation of CRAF on S338

increase of the Halo-KRAS^Q61R/Nano-CRAF^WT interaction (BRET signal) ([4]; 0.5 and 1 μmol/L for 4 hours, normalized BRET signal): approximately 35%
Molecule: CN(C)CCOc1ccc(-c2nc(-c3ccncc3)c(-c3ccc4c(c3)CC/C4=N\O)[nH]2)cc1 [SB590885]

IC50 [4]: 6 µM
Molecule: CC(C)(C)c1ccc(C(O)CCCN2CCC(C(O)(c3ccccc3)c3ccccc3)CC2)cc1 (centres unmarked) [Terfenadine]

Molecule: C/C=C(/C)C(=O)O[C@H]1C(C)=C2[C@H]([C@@H]1OC(=O)CCCCCCC)[C@@](C)(OC(C)=O)C[C@H](OC(=O)CCC)[C@@]1(O)[C@H]2OC(=O)[C@@]1(C)O [Thapsigargin]
IC50 [4]: 14 µM

IC50 [4]: 14.3 µM
Molecule: CN1CCN(CCCN2c3ccccc3Sc3ccc(C(F)(F)F)cc32)CC1 [Trifluoperazine]

Molecule: COc1cc(CCN)c2c(c1OC)SSSSS2 [Varacin]
IC50 [4]: 9.5 µM

Molecule: Swinhopeptolide
SPR binding to KRAS^G12D [5]: slow on/off rates and possible non-specific binding
SPR binding to CRAF-RBD [6]: slow on/off rates and possible non-specific binding

Source: paper PMC8419108 (Molecular Cancer Therapeutics, 2021)
